In ChEMBL document CHEMBL5653632, “PRMT5 inhibition disrupts splicing and stemness in glioblastoma” (Nat Commun, 2021):
Calls of active or inactive are those of the source.

Tests used:
G411 = experiment: Antiproliferative activity against human G411 cells at 1 uM incubated for 9 to 12 days by IncuCyte zoom live-cell imaging analysis; assay type: functional, cell-based; details: time 9-12 day
Procedure, shortened: (§1)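 Adherent GSCs were cultured in serum-free medium with EGF and bFGF on poly-L-ornithine/laminin and plated in triplicate in 96-well plates. They were treated at 1 µM, with 1 µM SGC2096 or 0.05% DMSO as controls, for 9–12 days or until DMSO wells were confluent. Medium with drug was refreshed every 5 days. IncuCyte confluence was imaged every 8 h and normalized to each well's initial confluence.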

G583 = experiment: Antiproliferative activity against human G583 cells at 1 uM incubated for 9 to 12 days by IncuCyte zoom live-cell imaging analysis; assay type: functional, cell-based; details: time 9-12 day; procedure, shortened: as §1
[1] = molecular target: Protein arginine N-methyltransferase 5 (Homo sapiens) (UniProt O14744); experiment: Inhibition of PRMT5 in human G583 cells assessed as reduction in SDMA level at 1 uM after 5 days by Western blot analysis; assay type: cell-based; details: time 5.0 day
Procedure, shortened: (§2)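 Symmetric dimethylarginine on SmB/B' was measured by western blot with IRDye secondary antibodies and infrared imaging.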

G561 = experiment: Antiproliferative activity against human G561 cells at 1 uM incubated for 9 to 12 days by IncuCyte zoom live-cell imaging analysis; assay type: functional, cell-based; details: time 9-12 day; procedure, shortened: as §1
[2] = molecular target: Protein arginine N-methyltransferase 5 (Homo sapiens) (UniProt O14744); experiment: Inhibition of PRMT5 in human G411 cells assessed as reduction in SDMA level at 1 uM after 5 days by Western blot analysis; assay type: cell-based; details: time 5.0 day; procedure, shortened: as §2
[3] = molecular target: Protein arginine N-methyltransferase 5 (Homo sapiens) (UniProt O14744); experiment: Inhibition of PRMT5 in human G561 cells assessed as reduction in SDMA level at 1 uM after 5 days by Western blot analysis; assay type: cell-based; details: time 5.0 day; procedure, shortened: as §2

Chain of Protein arginine N-methyltransferase 5 (Homo sapiens) (O14744 whole entry): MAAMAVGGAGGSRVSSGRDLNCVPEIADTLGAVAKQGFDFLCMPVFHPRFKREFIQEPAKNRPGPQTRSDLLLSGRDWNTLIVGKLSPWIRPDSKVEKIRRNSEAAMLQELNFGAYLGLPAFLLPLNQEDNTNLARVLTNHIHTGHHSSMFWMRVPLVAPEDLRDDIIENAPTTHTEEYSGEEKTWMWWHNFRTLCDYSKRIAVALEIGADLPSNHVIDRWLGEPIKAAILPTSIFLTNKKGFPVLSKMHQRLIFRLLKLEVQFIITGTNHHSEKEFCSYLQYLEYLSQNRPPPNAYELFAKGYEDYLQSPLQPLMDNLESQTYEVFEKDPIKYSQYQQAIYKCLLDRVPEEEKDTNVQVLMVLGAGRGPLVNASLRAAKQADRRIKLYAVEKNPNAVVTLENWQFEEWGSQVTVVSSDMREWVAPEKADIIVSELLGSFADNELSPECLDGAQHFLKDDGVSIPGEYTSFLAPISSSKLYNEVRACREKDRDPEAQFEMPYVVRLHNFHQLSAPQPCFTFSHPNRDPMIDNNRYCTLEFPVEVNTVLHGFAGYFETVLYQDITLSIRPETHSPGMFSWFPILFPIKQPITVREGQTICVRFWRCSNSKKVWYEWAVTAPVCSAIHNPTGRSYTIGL

O=C(NC[C@H](O)CN1CCCCC1)c1ccnc(NC2CCC2)c1
inactive: Activity (G411) | Activity (G583) | inhibition [1] | Activity (G561) | inhibition [2] | inhibition [3]
